Screens as filed in PubChem.
CHOP inhibitor: blocks CHOP induction under ER stress; actives 3.8% (n = 220,000); AID 2732; inhibition, % at 10 µM; CHO-K1 CHOP-promoter luciferase, tunicamycin-induced, 15-18 h;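 active = compounds that reduced the stress-induced luciferase reporter signal by more than about 70% of percent inhibition, limit read from the data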;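 note: 0% = tunicamycin plus vehicle and 100% = wells without tunicamycin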
NS3 helicase inh: inhibitors of Hepatitis C virus NS3 helicase; NS3 helicase DNA unwinding, Cy5 molecular beacon fluorescence; actives 0.56% (n = 290,000); AID 1800; inhibition, % at 10.9 µM;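 active = inhibition above the mean of all tested compounds plus 3 SD, set per campaign, cut at about 35% in these data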;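 note: 0% = DMSO wells and 100% = thioflavine S control wells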
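System: NS3 helicase fragment of HCV / Schedule: 1 h at 25 °C / Control set: DMSO alone as 0% and 110 µM thioflavine S as 100% / Reagent: Cy5/quencher beacon DNA duplex and ATP to start / Technique: Cy5 fluorescence / Replication: singlicate / Evaluation: % inhibition of end-to-start signal ratio versus controls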
UPR XBP1 act: adaptive UPR (XBP1) activation | actives 0.33% (n = 330,000) | CHO-XBP1 luciferase reporter, IRE1-XBP1 UPR activation, luminescence; percent of tunicamycin response, DMSO as zero | activation, % at 20 µM;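 active = versus positive control, 20 µM dose yields 30% or more activation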;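 note: 100% = tunicamycin at 10 µg/mL and 0% = DMSO only wells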
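Test system: CHO-XBP1 luciferase reporter cells | Buffer or medium: Serum-containing F12 medium, 10% FBS | Schedule: 6 h compound exposure at 37 °C, 5% CO2 | Detection: Steady-Glo luciferase glow luminescence, 10 min after reagent addition | Read-out basis: Activation, % of tunicamycin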
M18AAP inhibitor: blocks P. falciparum M18 aspartyl aminopeptidase; recombinant PfM18AAP, H-Glu-NHMec fluorogenic cleavage; inhibition, % at 7.35 µM; AID 1822; actives 1.2% (n = 290,000);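 active = inhibition above the campaign mean inhibition over all tested compounds plus 3 SD, cut at about 28% in these data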;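 note: 0% = plate median of test compound wells and 100% = 2 mM ZnCl2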
UPR CHOP act: activators of apoptotic arm of unfolded protein response (CHOP) | CHO-CHOP luciferase reporter, UPR activation, luminescence; percent of tunicamycin response over DMSO baseline | activation, % at 10 µM | actives 0.34% (n = 330,000);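 active = at 10 µM dose, activation of 40% or more, normalized to positive control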;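 note: 100% = tunicamycin at 10 µg/mL and 0% = DMSO alone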
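Test system: CHO-CHOP cells, stable luciferase reporter of PERK-eIF2a-CHOP signalling | Quantity: 500 CHO-CHOP cells per well | Buffer or medium: F12 plus 10% serum | Compound dosing: 10 µM single point, 0.5% DMSO | Schedule: 6 h compound treatment, 37 °C | Signal: Luciferase luminescence | Control set: Tunicamycin high control, DMSO low control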
p97 inhibitor: blocks human p97 ATPase activity | actives 0.42% (n = 220,000) | inhibition, % at 8 µM | recombinant p97 ATPase, Kinase-Glo ATP luminescence, 3 h; in the data active = inhibition above about 15%;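 note: 0% = DMSO vehicle and 100% = wells lacking enzyme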
Target sequence (P55072 whole entry, looked up): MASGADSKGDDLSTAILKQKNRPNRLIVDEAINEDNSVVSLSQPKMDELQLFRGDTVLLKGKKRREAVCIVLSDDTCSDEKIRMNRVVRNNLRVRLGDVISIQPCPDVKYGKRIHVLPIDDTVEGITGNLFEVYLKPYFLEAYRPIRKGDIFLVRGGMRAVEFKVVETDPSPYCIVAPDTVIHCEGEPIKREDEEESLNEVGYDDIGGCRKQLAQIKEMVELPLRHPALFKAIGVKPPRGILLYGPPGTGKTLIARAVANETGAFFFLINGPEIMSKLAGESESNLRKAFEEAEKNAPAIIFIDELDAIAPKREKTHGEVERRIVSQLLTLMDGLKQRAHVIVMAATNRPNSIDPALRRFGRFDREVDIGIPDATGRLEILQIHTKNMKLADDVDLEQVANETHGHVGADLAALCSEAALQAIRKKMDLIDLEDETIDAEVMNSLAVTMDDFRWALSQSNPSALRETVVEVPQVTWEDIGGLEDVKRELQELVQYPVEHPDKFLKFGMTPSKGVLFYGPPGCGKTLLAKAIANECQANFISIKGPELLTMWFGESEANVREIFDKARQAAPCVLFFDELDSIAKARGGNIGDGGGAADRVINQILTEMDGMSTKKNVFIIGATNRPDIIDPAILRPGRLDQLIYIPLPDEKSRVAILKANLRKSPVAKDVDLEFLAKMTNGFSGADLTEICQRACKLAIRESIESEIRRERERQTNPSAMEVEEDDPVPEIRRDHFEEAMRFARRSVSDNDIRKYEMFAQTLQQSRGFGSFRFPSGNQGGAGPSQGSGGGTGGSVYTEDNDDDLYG
Numbers without * were called inactive; x = no result shown. Only some compounds are listed: those with a hit (about 4.5% of all), similar ones and a draw of the others.

SMILES	CHOP inhibitor	NS3 helicase inh	UPR XBP1 act	M18AAP inhibitor	UPR CHOP act	p97 inhibitor
O=C(Nc1ccc(Cl)cc1)OCc1cn(-c2ccc(Cl)cc2)nn1	73.3*	-0.8	2.3	-1.6	0.4	-0.3
CCN1/C(=C/c2ccc3cc(C)ccc3[n+]2CC)Sc2ccc3sccc3c21	x	x	-2.7	x	18.2	x
Clc1ccc(Sc2cnc3ccccc3n2)cc1	76.2*	1.1	0.2	3.7	3.0	6.1
CCCC1CCC(c2ccc(/C(N)=N/O)cc2)CC1 (stereo unspecified)	81.1*	-0.5	4.5	1.2	2.7	3.5
CCOc1cccc(-c2nn(-c3ccccc3)cc2/C=C(/C#N)C(=O)NCCCn2ccnc2)c1	95.0*	-54.7	11.9	6.0	8.0	9.1
CCCC(=O)Nc1ccc(-c2nc3cc(C)c(C)cc3o2)cc1	94.8*	11.0	-0.4	5.9	3.1	-7.0
Cc1ccccc1C(=O)NCCCn1ccnc1	x	8.0	0.2	-1.6	1.4	x
COc1cc(/C=N/Nc2cccc3cccnc23)cc(OC)c1O	-18.5	-5.7	4.8	29.8*	5.8	4.8
Cc1cc(C)nc(Nc2n[nH]c(COc3ccc4ccccc4c3)n2)n1	87.2*	-2.1	-3.4	-3.6	-1.1	-6.5
NC(=O)CC(NC(=O)Cc1ccc(Br)cc1)c1ccc(NCC2CC2)c([N+](=O)[O-])c1 (stereo unspecified)	76.9*	x	-2.9	x	-2.0	x
Cc1ccc(S(=O)(=O)N2CCN(C(=O)COC(=O)CCCOc3ccccc3)CC2)c(C)c1	x	x	-1.1	x	2.8	x
CCOc1ccc(C(=O)NCC(=O)NNC(=O)CN(C)S(=O)(=O)c2ccc(Cl)cc2)cc1	x	x	-0.7	x	-0.8	x
COc1ccccc1C(=O)NNc1ncc(C)s1	x	1.3	-1.2	31.2*	1.1	x
CC1CCCCN1c1nc(-c2ccncc2)nc2ccccc12 (stereo unspecified)	76.5*	-12.4	6.0	1.4	3.2	-4.2
C=CCNc1nc(N)c(C(=C(C#N)C#N)c2ccc(Br)cc2)s1	81.4*	-4.9	-2.0	-4.1	-0.1	2.4
O=C(NC(NC(=S)Nc1cccc(Cl)c1)C(Cl)(Cl)Cl)OCc1ccccc1 (stereo unspecified)	109.3*	9.0	6.0	2.0	-2.1	6.6
COc1ccc(/C=N/N2CCN(c3ccc(Cl)cc3)CC2)cc1	x	-1.7	2.1	1.7	0.4	x
CNC(=O)CSc1nc2[nH]ncc2c(=O)[nH]1	0.4	1.1	-4.5	30.1*	-2.6	-3.0
CCc1ccc(NC(=S)N2CCN(c3cccc(OC)c3)CC2)cc1	72.4*	4.4	-2.4	9.6	-0.3	7.5
Cc1ccc2[nH]c(=O)c(CNS(=O)(=O)c3ccccc3)c(-c3ccccc3)c2c1	86.8*	-10.9	0.9	4.0	1.1	2.6
CCN(CC)c1c(-c2ccccc2)c2cc(C)ccc2[nH]c1=O	95.1*	10.5	-0.1	1.8	1.9	-4.9
CCNC(=O)OCc1cn(-c2ccc(Cl)cc2)nn1	-8.8	2.1	2.5	0.8	4.2	4.6
Cc1cc(C)cc(-n2ccnc2SCC(=O)Nc2ccc3c(c2)OCCO3)c1	83.6*	-5.2	-1.4	-0.8	-1.8	-0.8
CCOC(=O)C1=C(C)N=C2c3ccccc3C(=O)C2C1c1ccc(Cl)cc1 (stereo unspecified)	87.9*	-11.3	25.2	7.7	1.3	2.4
O=C(Nc1cc(C(F)(F)F)ccc1N1CCOCC1)c1cccc(F)c1	76.1*	-4.3	-1.9	3.0	0.7	-3.4
SMILES	CHOP inhibitor	NS3 helicase inh	UPR XBP1 act	M18AAP inhibitor	UPR CHOP act	p97 inhibitor
CC(=O)C1=C(C)Nc2ncnn2C1c1ccccc1F (stereo unspecified)	x	11.9	-2.2	-5.8	4.1	x
CCN(CC)S(=O)(=O)c1ccc(-c2nnc(SCC(=O)N3CCOCC3)o2)cc1	-13.2	-1.9	-1.9	-13.3	-0.3	6.3
NC(=O)c1sc2nc3c(c(-c4cccs4)c2c1N)CCCC3	76.3*	4.8	x	12.2	x	5.7
N#CC1=C2SCN(Cc3ccco3)CN2C(=O)CC1c1cccc2ccccc12 (stereo unspecified)	-20.0	24.6	1.4	29.8*	1.6	1.1
CC1(C)Oc2ccc3ccc(=O)oc3c2/C(=C/Nc2ccccn2)C1=O	92.0*	8.1	6.2	0.5	-1.2	-3.8
CC(=O)N(/N=C/c1cccc(C)c1)c1nc(-c2ccc(Br)cc2)cs1	95.2*	-0.8	0.2	-5.1	-0.5	-1.0
O=C(Nc1ccccc1Cl)C1CCCN(c2ncnc3c2nc2n3CCCCC2)C1 (stereo unspecified)	x	1.9	-3.0	5.4	-0.7	x
CC(O)CNc1nc2c(c(=O)n(Cc3ccc(Cl)c(Cl)c3)c(=O)n2C)n1C (stereo unspecified)	77.8*	0.9	-1.8	0.2	1.0	4.2
[O-][n+]1c2ccccc2cc2ccccc21	x	x	-1.3	x	-0.7	x
COc1ccc(CCNCC(=O)Nc2ccc(OC(F)(F)F)cc2)cc1OC	x	-31.4	-2.3	3.1	7.4	x
Cc1ccc(-c2n[nH]c(=S)n2/N=C/C=C\c2ccccc2[N+](=O)[O-])cc1	90.6*	9.4	-0.9	0.7	-0.2	-0.7
CCCc1nc2ccccc2c(C(=O)OCC(=O)Nc2cccc(S(=O)(=O)N3CCOCC3)c2)c1CC	76.8*	-24.8	3.4	-2.2	1.8	-7.6
O=C(NNC(=O)c1ccccc1F)C1=NN(c2ccccc2)C(=O)CC1	x	-4.9	-3.2	-3.8	0.5	x
COCCNC(=O)CN1CCN(S(=O)(=O)c2ccc3c(c2)CCCC3)CC1	x	x	-0.5	x	-0.7	x
CN(CC(=O)Nc1ccccc1Br)C(=O)COc1ccc2ccccc2c1	x	x	1.8	x	-0.5	x
CCOC(=O)n1c(=O)n(Cc2c(Cl)cccc2Cl)c2ccccc21	72.7*	1.8	-3.1	-11.3	-1.4	2.5
O=C(O)COc1ccccc1/C=C1\SC(=S)N(/N=C/c2ccccc2O)C1=O	6.2	10.8	1.9	32.7*	3.4	4.0
CCC1CCCCN1C(=S)NC1CCCCC1 (stereo unspecified)	-20.9	3.6	-2.9	-8.1	0.7	0.3
Cc1ccc(NC(=O)C(C)SCC(=O)Nc2ccc(F)cc2)cc1S(=O)(=O)N1CCOCC1 (stereo unspecified)	x	x	-5.1	x	0.8	x
